Laboratory results from ChEMBL document CHEMBL1145884, “Synthesis and biological activity of novel 1beta-methylcarbapenems with oxyiminopyrrolidinylamide moiety” (2003).
Converted amounts (≈) assume the structure as drawn.

system: Salmonella enteritidis; assay: Compound was evaluated for its antibacterial activity against […] enteritidis 2; format: functional, Salmonella enterica subsp. enterica serovar Enteritidis; details: Salmonella enterica

SMILES	MIC
C[C@@H](O)[C@H]1C(=O)N2C(C(=O)O)=C(S[C@@H]3CN[C@H](C(=O)N(C)C)C3)[C@H](C)[C@H]12 [MEROPENEM]	0.016 µg/mL (≈ 0.0417 µM)

system: Escherichia coli; assay: Compound was evaluated for its antibacterial activity against Escherichia coli CCARM 1114 MDR; format: functional; details: not given

SMILES	MIC
C[C@@H](O)[C@H]1C(=O)N2C(C(=O)O)=C(S[C@@H]3CN[C@H](C(=O)N(C)C)C3)[C@H](C)[C@H]12 [MEROPENEM]	0.03 µg/mL (≈ 0.0782 µM)

system: Escherichia coli; assay: Compound was evaluated for its antibacterial activity against Escherichia coli CCARM 1111 MDR; format: functional; details: not given

SMILES	MIC
C[C@@H](O)[C@H]1C(=O)N2C(C(=O)O)=C(S[C@@H]3CN[C@H](C(=O)N(C)C)C3)[C@H](C)[C@H]12 [MEROPENEM]	0.016 µg/mL (≈ 0.0417 µM)

system: Escherichia coli; assay: Compound was evaluated for its antibacterial activity against Escherichia coli 0157:H7; format: functional; details: not given

SMILES	MIC
C[C@@H](O)[C@H]1C(=O)N2C(C(=O)O)=C(S[C@@H]3CN[C@H](C(=O)N(C)C)C3)[C@H](C)[C@H]12 [MEROPENEM]	0.03 µg/mL (≈ 0.0782 µM)

system: Klebsiella pneumoniae; assay: Compound was evaluated for its antibacterial activity against Klebsiella pneumoniae 10 ESBL; format: functional; details: not given

SMILES	MIC
C[C@@H](O)[C@H]1C(=O)N2C(C(=O)O)=C(S[C@@H]3CN[C@H](C(=O)N(C)C)C3)[C@H](C)[C@H]12 [MEROPENEM]	0.016 µg/mL (≈ 0.0417 µM)

system: Escherichia coli; assay: Compound was evaluated for its antibacterial activity against Escherichia coli CCARM 1109 MDR; format: functional; details: not given

SMILES	MIC
C[C@@H](O)[C@H]1C(=O)N2C(C(=O)O)=C(S[C@@H]3CN[C@H](C(=O)N(C)C)C3)[C@H](C)[C@H]12 [MEROPENEM]	0.03 µg/mL (≈ 0.0782 µM)

system: Pseudomonas aeruginosa; assay: Compound was evaluated for its antibacterial activity against Pseudomonas aeruginosa 3 MDR; format: functional; details: not given

SMILES	MIC
C[C@@H](O)[C@H]1C(=O)N2C(C(=O)O)=C(S[C@@H]3CN[C@H](C(=O)N(C)C)C3)[C@H](C)[C@H]12 [MEROPENEM]	8 µg/mL (≈ 20.9 µM)

system: Shigella sonnei; assay: Compound was evaluated for its antibacterial activity against Shigella sonnei ATCC 9290; format: functional; details: not given

SMILES	MIC
C[C@@H](O)[C@H]1C(=O)N2C(C(=O)O)=C(S[C@@H]3CN[C@H](C(=O)N(C)C)C3)[C@H](C)[C@H]12 [MEROPENEM]	0.03 µg/mL (≈ 0.0782 µM)

system: Escherichia coli; assay: Compound was evaluated for its antibacterial activity against Escherichia coli CCARM 1110 MDR; format: functional; details: not given

SMILES	MIC
C[C@@H](O)[C@H]1C(=O)N2C(C(=O)O)=C(S[C@@H]3CN[C@H](C(=O)N(C)C)C3)[C@H](C)[C@H]12 [MEROPENEM]	0.016 µg/mL (≈ 0.0417 µM)

system: Klebsiella pneumoniae; assay: Compound was evaluated for its antibacterial activity against Klebsiella pneumoniae 3 ESBL; format: functional; details: not given

SMILES	MIC
C[C@@H](O)[C@H]1C(=O)N2C(C(=O)O)=C(S[C@@H]3CN[C@H](C(=O)N(C)C)C3)[C@H](C)[C@H]12 [MEROPENEM]	0.06 µg/mL (≈ 0.156 µM)

system: Escherichia coli; assay: Compound was evaluated for its antibacterial activity against Escherichia coli CCARM 1115 MDR; format: functional; details: not given

SMILES	MIC
C[C@@H](O)[C@H]1C(=O)N2C(C(=O)O)=C(S[C@@H]3CN[C@H](C(=O)N(C)C)C3)[C@H](C)[C@H]12 [MEROPENEM]	0.016 µg/mL (≈ 0.0417 µM)

system: Pseudomonas aeruginosa; assay: Compound was evaluated for its antibacterial activity against Pseudomonas aeruginosa ATCC 27853; format: functional; details: not given

SMILES	MIC
C[C@@H](O)[C@H]1C(=O)N2C(C(=O)O)=C(S[C@@H]3CN[C@H](C(=O)N(C)C)C3)[C@H](C)[C@H]12 [MEROPENEM]	0.5 µg/mL (≈ 1.3 µM)

system: Pseudomonas aeruginosa; assay: Compound was evaluated for its antibacterial activity against Pseudomonas aeruginosa 1 MDR; format: functional; details: not given

SMILES	MIC
C[C@@H](O)[C@H]1C(=O)N2C(C(=O)O)=C(S[C@@H]3CN[C@H](C(=O)N(C)C)C3)[C@H](C)[C@H]12 [MEROPENEM]	1 µg/mL (≈ 2.61 µM)

system: Klebsiella pneumoniae; assay: Compound was evaluated for its antibacterial activity against Klebsiella pneumoniae 2 ESBL; format: functional; details: not given

SMILES	MIC
C[C@@H](O)[C@H]1C(=O)N2C(C(=O)O)=C(S[C@@H]3CN[C@H](C(=O)N(C)C)C3)[C@H](C)[C@H]12 [MEROPENEM]	0.03 µg/mL (≈ 0.0782 µM)

system: Staphylococcus aureus; assay: Antibacterial activity against Staphylococcus aureus 285; format: functional; details: not given

SMILES	MIC
C[C@@H](O)[C@H]1C(=O)N2C(C(=O)O)=C(S[C@@H]3CN[C@H](C(=O)N(C)C)C3)[C@H](C)[C@H]12 [MEROPENEM]	0.195 µg/mL (≈ 0.509 µM)

system: Staphylococcus aureus; assay: Antibacterial activity against Staphylococcus aureus 503; format: functional; details: not given

SMILES	MIC
C[C@@H](O)[C@H]1C(=O)N2C(C(=O)O)=C(S[C@@H]3CN[C@H](C(=O)N(C)C)C3)[C@H](C)[C@H]12 [MEROPENEM]	0.098 µg/mL (≈ 0.256 µM)

system: Escherichia coli; assay: Compound was evaluated for its antibacterial activity against Escherichia coli CCARM 1112 MDR; format: functional; details: not given

SMILES	MIC
C[C@@H](O)[C@H]1C(=O)N2C(C(=O)O)=C(S[C@@H]3CN[C@H](C(=O)N(C)C)C3)[C@H](C)[C@H]12 [MEROPENEM]	0.016 µg/mL (≈ 0.0417 µM)

system: Pseudomonas aeruginosa; assay: Antibacterial activity against Pseudomonas aeruginosa 9027; format: functional; details: not given
Outline: (§1)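 MIC was determined by agar dilution on Mueller–Hinton medium.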

SMILES	MIC
C[C@@H](O)[C@H]1C(=O)N2C(C(=O)O)=C(S[C@@H]3CN[C@H](C(=O)N(C)C)C3)[C@H](C)[C@H]12 [MEROPENEM]	0.195 µg/mL (≈ 0.509 µM)

system: Escherichia coli; assay: Antibacterial activity against Escherichia coli 1507E; format: functional; details: not given; outline: as §1

SMILES	MIC
C[C@@H](O)[C@H]1C(=O)N2C(C(=O)O)=C(S[C@@H]3CN[C@H](C(=O)N(C)C)C3)[C@H](C)[C@H]12 [MEROPENEM]	0.025 µg/mL (≈ 0.0652 µM)

system: Enterobacter cloacae; assay: Compound was evaluated for its antibacterial activity against Enterobacter cloacae P99; format: functional; details: not given

SMILES	MIC
C[C@@H](O)[C@H]1C(=O)N2C(C(=O)O)=C(S[C@@H]3CN[C@H](C(=O)N(C)C)C3)[C@H](C)[C@H]12 [MEROPENEM]	0.03 µg/mL (≈ 0.0782 µM)

system: Pseudomonas aeruginosa; assay: Antibacterial activity against Pseudomonas aeruginosa 1771M; format: functional; details: not given; outline: as §1

SMILES	MIC
C[C@@H](O)[C@H]1C(=O)N2C(C(=O)O)=C(S[C@@H]3CN[C@H](C(=O)N(C)C)C3)[C@H](C)[C@H]12 [MEROPENEM]	0.049 µg/mL (≈ 0.128 µM)

system: Escherichia coli; assay: Compound was evaluated for its antibacterial activity against Escherichia coli CCARM 1116 MDR; format: functional; details: not given

SMILES	MIC
C[C@@H](O)[C@H]1C(=O)N2C(C(=O)O)=C(S[C@@H]3CN[C@H](C(=O)N(C)C)C3)[C@H](C)[C@H]12 [MEROPENEM]	0.03 µg/mL (≈ 0.0782 µM)

system: Klebsiella pneumoniae; assay: Compound was evaluated for its antibacterial activity against Klebsiella pneumoniae 9 ESBL; format: functional; details: not given

SMILES	MIC
C[C@@H](O)[C@H]1C(=O)N2C(C(=O)O)=C(S[C@@H]3CN[C@H](C(=O)N(C)C)C3)[C@H](C)[C@H]12 [MEROPENEM]	0.03 µg/mL (≈ 0.0782 µM)

system: Escherichia coli; assay: Compound was evaluated for its antibacterial activity against Escherichia coli DC 0; format: functional; details: not given

SMILES	MIC
C[C@@H](O)[C@H]1C(=O)N2C(C(=O)O)=C(S[C@@H]3CN[C@H](C(=O)N(C)C)C3)[C@H](C)[C@H]12 [MEROPENEM]	0.03 µg/mL (≈ 0.0782 µM)

system: not listed separately; assay: Compound was evaluated for its relative half life of hydrolysis to meropenem by partially purified porcine renal dihydropeptidase-I (DHP-I); format: functional; details: Sus scrofa

SMILES	relative t1/2 (DHP-I hydrolysis vs meropenem)
C[C@@H](O)[C@H]1C(=O)N2C(C(=O)O)=C(S[C@@H]3CN[C@H](C(=O)N(C)C)C3)[C@H](C)[C@H]12 [MEROPENEM]	1

system: Staphylococcus aureus; assay: Antibacterial activity against Staphylococcus aureus SG 511; format: functional; details: not given

SMILES	MIC
C[C@@H](O)[C@H]1C(=O)N2C(C(=O)O)=C(S[C@@H]3CN[C@H](C(=O)N(C)C)C3)[C@H](C)[C@H]12 [MEROPENEM]	0.195 µg/mL (≈ 0.509 µM)

system: Salmonella enteritidis; assay: Compound was evaluated for its antibacterial activity against […] enteritidis 3; format: functional, Salmonella enterica subsp. enterica serovar Enteritidis; details: Salmonella enterica

SMILES	MIC
C[C@@H](O)[C@H]1C(=O)N2C(C(=O)O)=C(S[C@@H]3CN[C@H](C(=O)N(C)C)C3)[C@H](C)[C@H]12 [MEROPENEM]	0.03 µg/mL (≈ 0.0782 µM)
